# CFTR F508del cor: F508del CFTR correction, initial screen, CFBE line, single point; CFBE cells, YFP halide quenching; stimulated with forskolin plus potentiator P3; % fluorescence drop versus neutral controls; activity (quench increase), % at 7.58 µM; 350,000 tested, 0.36% active; AID 720511, 2013;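 active = mean added fluorescence quench of at least 8% versus neutral control, with both replicates also reaching 8%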;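 also: cells transiently co-express mutant CFTR-F508del with the halide-sensitive YFP; corrector assay measuring rescue of mutant channel to the surface after 24 h compound exposure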
# FGF22 binding: binders of human FGF22 protein, primary screen, FGF22 synaptogenesis inhibitor project, biophysical, thermal shift, single point | Fibroblast growth factor 22 (Homo sapiens), Q9HCT0 | 340,000 tested, 1.5% active | recombinant FGF22 thermal shift, SYPRO orange fluorescence; percent of sucrose octasulfate shift, DMSO zero | activity (Tm shift, normalised), % at 9.99 µM;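 active = mean Tm shift, scaled 0 neutral to 100 positive control, at about 1.3% or above, every replicate too, limit read from the data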
# dFosB act-1: activators of delta FosB homodimer, primary screen, biochemical, fluorescence polarization, TAMRA-CDK5 oligo, single point; Protein FosB (Mus musculus), P13346; purified delta FosB; percent of positive-control signal above neutral wells; activation, % at 25 µM; 340,000 tested, 0.99% active;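 active = mean activation above about 17%, with every replicate also reaching it, limit read from the data, passing the limit was not always enough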
# Target sequence (P13346 whole entry, looked up): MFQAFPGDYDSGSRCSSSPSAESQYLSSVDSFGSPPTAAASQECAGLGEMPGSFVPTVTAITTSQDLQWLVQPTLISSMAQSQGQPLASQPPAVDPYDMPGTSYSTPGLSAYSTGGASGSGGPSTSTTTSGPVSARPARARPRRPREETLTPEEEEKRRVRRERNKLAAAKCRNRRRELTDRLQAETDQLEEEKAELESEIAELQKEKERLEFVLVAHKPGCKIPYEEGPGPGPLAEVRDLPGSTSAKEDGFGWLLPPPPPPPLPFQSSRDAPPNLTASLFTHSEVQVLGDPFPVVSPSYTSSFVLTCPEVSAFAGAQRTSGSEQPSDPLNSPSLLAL
# S100A4 MyoIIA: inhibitors of S100A4-myosin IIA peptide binding, primary screen, biochemical, fluorescence polarization, TAMRA-MyoIIA peptide; Protein S100-A4 (Homo sapiens), P26447; 360,000 tested, 0.14% active; inhibition, % at 10.7 µM;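 active = mean inhibition of at least 70% across replicates, with every replicate also reaching that level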
# Target sequence (P26447 whole entry, looked up): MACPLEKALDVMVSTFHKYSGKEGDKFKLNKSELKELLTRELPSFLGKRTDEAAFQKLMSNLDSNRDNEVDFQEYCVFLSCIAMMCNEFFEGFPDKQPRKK
#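 incubation = readout 5 min after mixing, signal stable up to 60 min | system = S100A4 monomer protein | buffer or medium = HEPES pH 7.2 with CaCl2, KCl, NaCl, DTT, Triton | benchmarks = neutral control DMSO, positive control TFP | also added = fluorescent myosin IIA peptide, 5 nM | compound dosing = one concentration per compound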
# dFosB act-2: activators of mouse delta FosB DNA binding, confirmation, biochemical, fluorescence polarization, TAMRA-CDK5 oligo, cherry-picked samples | shares compounds with dFosB act-1 | purified delta FosB; normalised: neutral wells 0, positive control 100 | activation, % at 24.9 µM | 2,400 tested, under 10 active | AID 588690, 2011;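 active = highest replicate activation at or above 34% and every replicate reaching that threshold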;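 also: higher polarization means more probe DNA bound by delta FosB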
# A number is an active result; n = inactive; u = inconclusive; x = not tested or not shown. Shown are actives, neighbours in structure and some others; about 2.2% of the full set was active somewhere.
SMILES,CFTR F508del cor,FGF22 binding,dFosB act-1,S100A4 MyoIIA,dFosB act-2
CC(=O)Nc1ccc(NC(=O)COc2ccc(-c3ccc(C#N)cc3)cc2)cc1,n,n,33.6,n,n
COc1cc(C(=O)N2CCN(c3ccccc3OC)CC2)c([N+](=O)[O-])cc1OC,n,n,n,n,x
O=C(Nc1ccc(CN2CCOCC2)cc1)c1ccc(-c2cccc([N+](=O)[O-])c2)o1,n,n,17,n,n
CC(C)COc1ccc(-c2nn(-c3ccccc3)cc2C(=O)Nc2nccs2)cc1,x,x,38.6,x,n
COc1cccc(NC(=O)C[C@H]2CC[C@H]3[C@H](COc4ccc(NS(=O)(=O)c5cccc(F)c5)cc4C(=O)N3C)O2)c1,n,n,x,x,x
O=C(C1CC1)N1CC(=O)N2[C@H](C1)[C@H](c1ccc(C#Cc3cccc(F)c3)cc1)[C@@H]2CO,n,x,x,n,x
NS(=O)(=O)c1ccc(NC(=O)COC(=O)c2cc3ccccc3cc2O)cc1,n,n,n,n,x
Cc1ccc(NC(=O)C2CC(=O)Nc3nc4ccccc4n32)c(C)c1 (configuration not stated),n,n,47,n,n
CC(C)CN(C(=O)COC(=O)CSc1ccccc1)c1c(N)n(Cc2ccccc2)c(=O)[nH]c1=O,n,n,29,n,n
C[C@@H]1CN([C@H](C)CO)C(=O)c2cccc(NS(=O)(=O)c3ccc(Cl)cc3)c2O[C@@H]1CN(C)Cc1ccc(-c2ccccc2)cc1,n,n,x,n,x
CCCN(CCC)CCCNC(=S)Nc1ccc2nc(N3CCCC3)cc(C)c2c1,x,n,36.2,n,u
CCOc1ccc(OCC)c(S(=O)(=O)N2CCOCC2)c1,n,n,n,n,x
CS(=O)(=O)N1[C@H](C(=O)NC2CCC2)[C@@H](CO)[C@@H]2Cn3c(ccc(-c4ccccc4)c3=O)[C@@H]21,n,n,x,u,x
Cc1ccc(CSCC(=O)N/N=C/c2ccc(OCC(=O)Nc3ccc(C)cc3)cc2)cc1,x,x,27,x,n
O=C(C1CCCC1)N1CC[C@@H]2[C@@H](CO)Nc3ccc(Br)cc3[C@@H]21,n,x,x,n,x
COc1ccc(-c2nnn(CC(=O)NCc3ccc4c(c3)OCO4)n2)cc1OC,n,n,29.0,n,n
Cc1cccc(COc2ccc(/C=N/NC(=O)c3nnn(-c4nonc4N)c3COc3ccc(F)cc3)cc2)c1,n,n,27,n,n
COCC#Cc1cnc2c(c1)C(=O)N([C@@H](C)CO)C[C@H](C)[C@H](CN(C)Cc1ccc(F)cc1)O2,n,n,x,n,x
Cc1nn(CC(=O)Nc2ccc(Cl)cc2)c(=O)c2cc(-c3ccccc3)nn12,n,n,30,n,n
CNC[C@H]1OCCCC[C@H](C)Oc2ccc(NS(=O)(=O)c3ccc(C)cc3)cc2C(=O)N([C@@H](C)CO)C[C@@H]1C,n,n,x,n,x
CCOC(=O)N1CCN(C(=O)Cn2nc(C)n3nc(-c4ccccc4)cc3c2=O)CC1,n,n,n,n,x
Cc1[nH]c2ccccc2c1C(=O)CN1C(=O)C(=O)N(C2CCCC2)C1=O,n,n,47,n,n
C[C@H]1CN([C@@H](C)CO)C(=O)c2cc(NC(=O)Cc3cn(C)c4ccccc34)ccc2O[C@H]1CN(C)S(=O)(=O)c1cn(C)cn1,n,n,x,n,x
O=C(CCCl)Nc1nnc(SCC(=O)NC2CCCC2)s1,n,n,19.6,n,n
Cc1cc(C)c2c(n1)sc1c(-c3ccccc3)c(C#N)c(N)nc12,x,x,29.3,x,n
SMILES,CFTR F508del cor,FGF22 binding,dFosB act-1,S100A4 MyoIIA,dFosB act-2
Cc1cccc(-c2ccc([C@H]3[C@H](CO)N4CCCCN(Cc5cccnc5)C[C@@H]34)cc2)c1,n,n,x,n,x
C[C@@H](NC(=O)C[C@@H]1CC[C@@H]2[C@H](COC[C@H](O)CN2C)O1)c1ccccc1,n,n,x,n,x
C[C@H]1CN([C@@H](C)CO)S(=O)(=O)c2ccc(C#Cc3ccc(F)cc3)cc2O[C@H]1CN(C)C(=O)CN(C)C,n,n,x,n,x
COc1ccccc1NS(=O)(=O)c1cccc(C(=O)N/N=C/c2ccc(NC(C)=O)cc2)c1,n,n,29,n,n
COc1ccc(/C=C2\SC(=O)N(CCC(=O)Nc3ccc(S(=O)(=O)Nc4nccs4)cc3)C2=O)cc1,x,x,86.0,x,n
Nc1nonc1-n1nnc(C(=O)N/N=C/c2ccccc2Cl)c1COc1ccc(F)cc1,n,n,27,n,n
CO[C@H]1CN(C)C(=O)c2cc(NC(=O)C3CCCC3)ccc2OC[C@H](C)N(S(C)(=O)=O)C[C@H]1C,n,n,x,n,x
Cc1cn(-c2cc(NC(=O)c3ccc(C)c(NC(=O)c4cccc(-c5cn[nH]c(=O)c5)c4)c3)cc(C(F)(F)F)c2)cn1,x,x,41,x,n
CN(C)CC(=O)N1CC2(C1)[C@@H](c1ccccc1)[C@@H](CO)N2C(=O)C1CCCCC1,n,n,x,n,x
O=C(NCc1ccc2c(c1)OCO2)C1CCN(c2nccc(C(F)(F)F)n2)CC1,n,n,18.3,n,n
